Reference: ChEMBL document CHEMBL1649111, “Restoration of susceptibility of intracellular methicillin-resistant Staphylococcus aureus to beta-lactams: comparison of strains, cells, and antibiotics” (Antimicrob Agents Chemother, 2008)

Test system: Staphylococcus aureus
Assay: Antimicrobial activity against intracellular beta-lactamase negative methicillin-susceptible Staphylococcus aureus ATCC 25923 infected in human keratinocytes assessed as increase in bacterial count from original inoculum at low compound concentration after 24 hrs at pH 7.4
Format: functional
Summary of the method: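 Primary human skin keratinocytes or Calu-3 bronchial epithelial cells infected with MSSA ATCC 25923 at 5 × 10⁷ to 1 × 10⁸ bacteria/ml, 2 h internalization. Postphagocytosis inoculum 1.5 × 10⁶ to 3.0 × 10⁶ CFU/mg protein. Cloxacillin concentration range for 24 h; CFU/mg protein change vs. inoculum (n = 3). Hill fit gives Emin/Emax; static concentration by graphical interpolation.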

Cc1onc(-c2ccccc2Cl)c1C(=O)N[C@@H]1C(=O)N2[C@@H]1SC(C)(C)[C@@H]2C(=O)O [CLOXACILLIN]
log10cfu: 2.64
